The nature of the series: Toxicity liver stage against HepG2, at 10uM. Particulars: human, HepG2-A16-CD81EGFP cells; read-out: INHIBITION
More on the design: test concentration 10 uM, cell line HepG2-A16-CD81EGFP. It is filed as cell-based. The gist of the method:
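Uninfected HepG2-A16-CD81EGFP cells, 3 × 10^3 per well, 1536-well, plated on prespotted compound at 10 μM final, parasite-free screening media added to match infected plates; puromycin 10 μM positive, DMSO 0.5% negative; run in parallel with 48 h PbLuc assay at 37 °C, 5% CO2; viability by CellTiter-Glo luminescence, normalized to controls.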
As for `COc1ccccc1CNC(=O)CS(=O)(=O)Cc1ccccc1`, the cytotoxicity at 10 µM was determined as 3.26%.
Take `CCCn1cnc2c1CN(C(=O)c1ccc(F)cc1)[C@H](C(=O)OC)C2`: the cytotoxicity at 10 µM was 4.94%.
Take `CCN(CC)C1(Cc2cc(-c3cccc(O)c3)on2)COC1`: the cytotoxicity at 10 µM came to 7.71%.
For the compound `COC1(CNC(=O)c2ccc(F)c(F)c2)CCSC1` (stereo not drawn), the cytotoxicity at 10 µM is -2.11%.
Consider `O=C(c1ccoc1)N1CCC2(CC1)C(=O)N(CC1CC1)c1ccccc12`, for which the cytotoxicity at 10 µM amounted to 10.7%.
To `O=C1CC2(CCCCN2C(=O)c2ccccc2)CN1CC1CC1` (stereo not drawn) belongs 3.85%; to `CNC(=O)CCc1cc(C2CCCN2C(=O)CO)nc(C)n1` (stereo not drawn), -0.785%.
As to `CC(C)N1CC(c2ccnc(Nc3nccs3)n2)C1`, the cytotoxicity at 10 µM was found to be 1.18%.
To `CC(C(=O)N1CCOCC1)n1nc(-c2cccs2)cc(N)c1=O` (stereo not drawn) belongs 8.74%; to `CN(C)C(=O)C1CN(c2ccncn2)CCN(C2CCOCC2)C1` (stereo not drawn), -0.621%; to `COc1ccc(SCC2CNc3nc4ccccc4c(=O)n32)cc1` (stereo not drawn), 7.69%.
To `CN1CCOC(C(=O)N(C)c2ccc3c(c2)CCO3)C1` (stereo not drawn) belongs -45.4%.
As for `CC(OCC1CC1)C(=O)Nc1ccn(Cc2ccccc2)n1` (stereo not drawn), the cytotoxicity at 10 µM stood at 11.9%.
As for `CC(OCC1CC1)C(=O)N1CCCN(c2cccnn2)CC1` (stereo not drawn), the cytotoxicity at 10 µM was found to be 8.13%.
With `CCN(CC(C)O)C(=O)Nc1cnn(CCOC)c1` (stereo not drawn), the cytotoxicity at 10 µM is -11.6%.
For `O=C1CSCN1Cc1nc(-c2ccc(N3CCCCC3)cc2)no1`, the cytotoxicity at 10 µM was -6.79%.
As to `Cc1nc(CC2CCCN(Cc3nc(N)c4ccccc4n3)C2)no1` (stereo not drawn), the cytotoxicity at 10 µM was -41.3%.
As for `CSCCC(NC(N)=O)C(=O)NCc1cnn(-c2ccccc2)c1` (stereo not drawn), the figure is 5.79%; as for `Cn1cc(C2CCCN2C(=O)CS(=O)(=O)C2CCCC2)cn1` (stereo not drawn), -4.8%; as for `N#CCCN(Cc1ccco1)C(=O)CN1CCCC1c1cccs1` (stereo not drawn), -2.56%.
On to `COCCOc1ccc(NC(=O)N(CCCO)CC(C)(C)C)cn1`, for which the cytotoxicity at 10 µM is -7.85%.
Take `CCC(C)(CC(=O)OC)NC(=O)c1ccc2[nH]ccc2c1` (stereo not drawn): the cytotoxicity at 10 µM was -2.8%.
To `COCc1nccc(C2CCCN(Cc3ccc(SC)cc3)C2)n1` (stereo not drawn) belongs 23.4%; to `Cc1ccc(F)cc1NC(=O)CNc1cccc2c1CCCC2`, 4.33%; to `Cc1nn(C)c(N(C)C)c1CNCc1cnn(Cc2ccccc2)c1`, -5.6%.
As to `COc1cc(C(=O)N(CCC#N)Cc2ccccn2)ccc1C`, the cytotoxicity at 10 µM is 11.3%.
On to `Cc1cccc(N(C)S(=O)(=O)c2cc(C(=O)O)cs2)c1C`, for which the cytotoxicity at 10 µM was -0.731%.
To `Cc1nn(C)c(C)c1OCC(=O)NCC(O)c1ccsc1` (stereo not drawn) belongs 2.27%; to `O=C(CCCNCc1ccc(Cl)c2cccnc12)NC1CC1`, -4.76%.
In the case of `CCOCCC(=O)NC1(c2cccc(Br)c2)CC1`, the cytotoxicity at 10 µM amounted to 7.53%.
As for `CC(C)(C)c1nnc(CN2CCN(C(=O)N3CCCCC3)CC2)o1`, the cytotoxicity at 10 µM came to 2.44%.
As to `Cc1cc(=O)n2ncnc2n1CC(O)c1cc(Cl)ccc1Cl` (stereo not drawn), the cytotoxicity at 10 µM turned out to be 3.19%.
With `CCN(CC)c1ccc(NS(=O)(=O)c2cnn(C(C)C)c2)cn1`, the cytotoxicity at 10 µM stood at 5.02%.
As for `Cc1cc(C)n(CC2CN(CCc3ccncc3)CCO2)n1` (stereo not drawn), the cytotoxicity at 10 µM was 0.347%.
As for `Cc1ccc(C(=O)NCC(O)c2cnn(C)c2)c(Br)c1` (stereo not drawn), the figure is -6.53%; as for `Cc1cc(C(=O)N2CCN(CC(O)Cn3cccn3)CC2)c(C)o1` (stereo not drawn), -4.76%; as for `Cc1ccc(NC(=O)C2CCc3ccccc3N2)cc1` (stereo not drawn), -5.57%.
As for `CCCOC1CCCN(C(=O)c2[nH]nc(C)c2Br)C1` (stereo not drawn), the figure is 0.595%; as for `Cc1cc(CN(Cc2ccccc2)C(C)CN2CCOCC2)no1` (stereo not drawn), 4.69%.
`CNC(=O)NC(=O)CCSc1ccccc1C`: the cytotoxicity at 10 µM amounted to 4.11%.
As for `CCc1noc(CCCC(=O)Nc2cc(C(F)(F)F)c[nH]c2=O)n1`, the figure is -4.84%; as for `Cc1nnc2n1CCN(C(=O)CN1C(=O)CSc3ccccc31)C2`, 0.442%.
Turning to `Cn1cc(NC(=O)c2ccccn2)cc(Br)c1=O`, the cytotoxicity at 10 µM was -12.8%.
On to `CCc1nnc2n1CCN(C(=O)c1csc(-c3cnn(C)c3)n1)C2`, for which the cytotoxicity at 10 µM was determined as 6.41%.
As for `O=c1cc(CN2CCCC2)nc2n1CCCN(S(=O)(=O)C1CC1)C2`, the figure is -3.56%.
Regarding `COCCC1COC2(CCN(C(=O)c3ccco3)CC2)C1` (stereo not drawn), the cytotoxicity at 10 µM came to 3.63%.
As for `CN(C)C(C(=O)N1CCN(CCn2cccc2)CC1)c1ccc(F)cc1` (stereo not drawn), the figure is -14.9%; as for `CCCN1CCCn2nc(CNS(=O)(=O)c3cccc(F)c3)cc2C1`, -13.1%.
As for `COc1cccc2ccc(CN3CCN(c4cccnc4)CC3)nc12`, the figure is -8.66%; as for `Cn1ccnc1CN(CCO)Cc1ccc(C(F)(F)F)cc1`, -17.3%; as for `O=C(O)[C@@H]1CN(Cc2cnc(C3CCCCC3)nc2)C[C@H]1C1CC1`, -10%.
Consider `O=S(=O)(c1c(Cl)nc2sccn12)N1CCCC2(CCNC2)C1` (stereo not drawn), for which the cytotoxicity at 10 µM was 8.64%.
To `CN(Cc1nc(CC2CC2)no1)CC1COc2ccccc2O1` (stereo not drawn) belongs -3.89%; to `c1cc(CN2CCC(c3nnc4n3CCCCC4)CC2)c2c(c1)OCO2`, -3.14%; to `CC(C)c1nnc(NCc2cc3n(n2)CCNC3)s1`, -2.11%.
For `Cc1nc(C2CCNCC2)cc(N2CCCC(C(=O)NCCCO)C2)n1` (stereo not drawn), the cytotoxicity at 10 µM was -124%.
For `Cc1nc2cc(C(=O)N3C[C@@H](C(=O)O)[C@H](C4CC4)C3)ccc2[nH]1`, the cytotoxicity at 10 µM was -12.1%.
On to `Nc1ccc(C(=O)N2CCC(Oc3cccc(C(F)(F)F)c3)CC2)cn1`, for which the cytotoxicity at 10 µM turned out to be 5.3%.
On to `COCCC1CCCCN1C(=O)c1coc(COc2ccccc2F)n1` (stereo not drawn), for which the cytotoxicity at 10 µM was found to be 3.97%.
As to `CCN(CC1=CCN(C)CC1)C(=O)CCOC`, the cytotoxicity at 10 µM was determined as 5.09%.
Regarding `CN1CCCC2(CCN(S(=O)(=O)c3c(Cl)nc4sccn34)C2)C1=O` (stereo not drawn), the cytotoxicity at 10 µM is 12.4%.
To `COc1nc2c(cc1C(=O)NCCCc1csc(N)n1)CCC2` belongs 3.63%; to `COc1ccc(C(C(=O)O)N2CCN(C3CCCCC3)CC2)cc1OC` (stereo not drawn), -4.89%.
To `CCc1nc(C)sc1CN1CC[C@@](O)(C2CC2)[C@H](C)C1` belongs -10.3%; to `Cc1nc(C(=O)N2CCCC(c3cccc(-n4ccnc4)n3)C2)co1` (stereo not drawn), 8.31%; to `CN(C)Cc1ccnc(C2CCCN2Cc2cc[nH]n2)n1` (stereo not drawn), -0.902%.
Regarding `CC(C)Oc1ccc(CNC(=O)NCc2ccncc2)cc1F`, the cytotoxicity at 10 µM is -18.3%.
On to `CCc1nc(C2CCCN2C(=O)c2cnns2)no1` (stereo not drawn), for which the cytotoxicity at 10 µM is 1.04%.
In the case of `Cc1cnn(CC2CN(CC(=O)Nc3nccs3)CCO2)c1` (stereo not drawn), the cytotoxicity at 10 µM is -7.51%.
As for `CNc1cc(N2CCCC2CNCc2csc(C)n2)ncn1` (stereo not drawn), the figure is -9.71%; as for `O=C(Cc1ccc(F)cc1)N1CCN(CC(O)c2ccccc2)CC1` (stereo not drawn), -11.2%.
`Cc1nc(C2CCCN(C(=O)CCn3ccccc3=O)C2)no1` (stereo not drawn): the cytotoxicity at 10 µM was -9.35%.
As for `COc1c(C)cnc(CN2CCOC(Cn3cc(C)cn3)C2)c1C` (stereo not drawn), the figure is -14.7%.
With `COc1cc(C(=O)Nc2nc(C)no2)ccc1OC1CCCC1`, the cytotoxicity at 10 µM is -2.12%.
To `COc1cccc(-n2c(C)cc(C(=O)NC(C)(C)C(N)=O)c2C)c1` belongs -2%.
Regarding `Brc1ccccc1-c1nnc(CNCCn2cccn2)o1`, the cytotoxicity at 10 µM was -24.5%.
Turning to `Cc1nc(CN2CCCN(Cc3nccn3C(C)C)CC2)no1`, the cytotoxicity at 10 µM was -1.91%.
For `CC(=O)NCCNC(=O)CN1CCCC(Cn2cncn2)C1` (stereo not drawn), the cytotoxicity at 10 µM is -18.9%.
For `CC(C)CCC(=O)N(C)CC(=O)Nc1ccc(Br)cn1`, the cytotoxicity at 10 µM is -8.39%.
For the compound `CC(C)CC(=O)N(C)CC(=O)Nc1ccc(Br)cn1`, the cytotoxicity at 10 µM is -1.43%.
Take `O=C(NC1CCN(Cc2cccc3c2OCCO3)CC1)c1cccs1`: the cytotoxicity at 10 µM is -4.71%.
For the compound `CN(Cc1ccco1)C(=O)[C@H]1CSCN1C(=O)OC(C)(C)C`, the cytotoxicity at 10 µM is -8.97%.
As for `CNc1nc(CNC(=O)Nc2cccc(-c3nnco3)c2)cs1`, the figure is -5.26%; as for `CC(=O)NC(C)(C)C(=O)Nc1ncc(Cc2ccc(C)c(F)c2)s1`, 0.987%; as for `O=C(NCCOCC(F)(F)F)c1ccc(-c2ccco2)[nH]c1=O`, -8.5%.
As for `Cc1ccc(N2CCCC(NCc3cccc4c3OCCO4)C2)nn1` (stereo not drawn), the figure is -1.69%; as for `Cc1cc(C)n(C2CCCN(C(=O)C3=NN(C)C(=O)CC3)C2)n1` (stereo not drawn), -9.21%; as for `O=C(CCNc1ncccn1)NCCc1ccn(-c2ccccc2)n1`, 0.914%.
As for `O=C1CCC2(CCC(NCc3ccsc3)CC2)N1Cc1ccccc1` (stereo not drawn), the figure is 3.79%; as for `c1cc(CN2Cc3nnn(CC4CC4)c3C(COCC3CC3)C2)co1` (stereo not drawn), -0.336%.
Regarding `O=C(CN1CC(c2nc(C3CC3)no2)C1)N1CCOCC1`, the cytotoxicity at 10 µM was -9.76%.
To `COCC1CN(Cc2ccc(C)o2)Cc2cn(C)nc21` (stereo not drawn) belongs -9.2%; to `CNCC(=O)N1CC(c2cc(Nc3ncccn3)nc(C)n2)C1`, 4.19%.
To `CCOC1COC2(CCN(Cc3cccc(C#N)c3)CC2)C1` (stereo not drawn) belongs -2.66%.
`COc1ccc(C[C@H]2CN(C3CCOCC3)CC[C@@H]2OCC2CC2)cc1`: the cytotoxicity at 10 µM is 2.38%.
On to `CC(=O)N1CCC2(CC1)CNc1c(F)cccc12`, for which the cytotoxicity at 10 µM turned out to be 4.79%.
With `Cc1[nH]c2cc(C3CCN(C(=O)c4ccccn4)CC3)nn2c(=O)c1C`, the cytotoxicity at 10 µM came out at 0.636%.
Take `CN(C)C(=O)CN1C[C@H]2CC[C@@H](C1)N(Cc1c(F)cccc1Cl)C2`: the cytotoxicity at 10 µM came to 5.48%.

Values taken from ChEMBL document CHEMBL4513216, “Probing the Open Global Health Chemical Diversity Library for Multistage-Active Starting Points for Next-Generation Antimalarials” (ACS Infect Dis, 2020).
